Results published in ChEMBL document CHEMBL2331542, “Synthesis and in vitro antibacterial activity of quinolone/naphthyridone derivatives containing 3-alkoxyimino-4-(methyl)aminopiperidine scaffolds” (2013).
In brackets after ≈: the same amount, converted by molar mass.

What was measured:
Format in all cases: functional
[1] = test system: Klebsiella pneumoniae; assay: Antibacterial activity against extended-spectrum beta-lactamase-producing Klebsiella pneumoniae isolate 12-1
Outline: (§1)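 MIC determined in vitro by a standard technique and defined as the lowest compound concentration giving complete inhibition of bacterial growth. The Gram-positive and Gram-negative panels were tested alongside gemifloxacin, levofloxacin and ciprofloxacin reference drugs.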

[2] = test system: Staphylococcus aureus; assay: Antibacterial activity against Staphylococcus aureus […]; outline: as §1
[3] = test system: Escherichia coli; assay: Antibacterial activity against extended-spectrum beta-lactamase-producing Escherichia coli isolate 12-2; outline: as §1
[4] = test system: Klebsiella pneumoniae; assay: Antibacterial activity against Klebsiella pneumoniae isolate 12-1; outline: as §1
[5] = test system: Escherichia coli; assay: Antibacterial activity against Escherichia coli isolate 12-4; outline: as §1
[6] = test system: Staphylococcus aureus; assay: Antibacterial activity against methicillin-resistant Staphylococcus aureus isolate 12-3
Outline: (§2)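 MIC determined in vitro by standard techniques, defined as the lowest compound concentration giving complete inhibition of bacterial growth. Gemifloxacin, levofloxacin and ciprofloxacin were tested alongside as reference drugs.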

[7] = test system: Staphylococcus epidermidis; assay: Antibacterial activity against methicillin-sensitive Staphylococcus epidermidis isolate 12-2; outline: as §1
[8] = test system: Escherichia coli; assay: Antibacterial activity against extended-spectrum beta-lactamase-producing Escherichia coli isolate 12-1; outline: as §1
[9] = test system: Staphylococcus aureus; assay: Antibacterial activity against methicillin-resistant Staphylococcus aureus isolate 12-13; outline: as §2
[10] = test system: Staphylococcus epidermidis; assay: Antibacterial activity against methicillin-sensitive Staphylococcus epidermidis isolate 12-1; outline: as §1
[11] = test system: Staphylococcus aureus; assay: Antibacterial activity against methicillin-sensitive Staphylococcus aureus isolate 12-7; outline: as §1
[12] = test system: Staphylococcus epidermidis; assay: Antibacterial activity against methicillin-resistant Staphylococcus epidermidis isolate 12-5; outline: as §2
[13] = test system: Staphylococcus aureus; assay: Antibacterial activity against methicillin-resistant Staphylococcus aureus isolate 12-15; outline: as §2
[14] = test system: Staphylococcus epidermidis; assay: Antibacterial activity against methicillin-sensitive Staphylococcus epidermidis isolate 12-3; outline: as §1
[15] = test system: Escherichia coli; assay: Antibacterial activity against extended-spectrum beta-lactamase-producing Escherichia coli isolate 12-4; outline: as §1
[16] = test system: Streptococcus pneumoniae; assay: Antibacterial activity against Streptococcus pneumoniae isolate 12-5; outline: as §1
[17] = test system: Escherichia coli; assay: Antibacterial activity against Escherichia coli isolate 12-1; outline: as §1
[18] = test system: Pseudomonas aeruginosa; assay: Antibacterial activity against Pseudomonas aeruginosa isolate 12-2; outline: as §1
[19] = test system: Klebsiella pneumoniae; assay: Antibacterial activity against Klebsiella pneumoniae isolate 12-2; outline: as §1
[20] = test system: Staphylococcus epidermidis; assay: Antibacterial activity against methicillin-resistant Staphylococcus epidermidis isolate 12-33; outline: as §2
[21] = test system: Escherichia coli; assay: Antibacterial activity against Escherichia coli isolate 12-5; outline: as §1
[22] = test system: Pseudomonas aeruginosa; assay: Antibacterial activity against Pseudomonas aeruginosa ATCC 27853; outline: as §1
[23] = test system: Klebsiella pneumoniae; assay: Antibacterial activity against Klebsiella pneumoniae isolate 12-4; outline: as §1
[24] = test system: Escherichia coli; assay: Antibacterial activity against Escherichia coli ATCC 25922; outline: as §1
[25] = test system: Streptococcus pneumoniae; assay: Antibacterial activity against Streptococcus pneumoniae isolate 12-2; outline: as §1
[26] = test system: Pseudomonas aeruginosa; assay: Antibacterial activity against Pseudomonas aeruginosa isolate 12-1; outline: as §1
[27] = test system: Staphylococcus aureus; assay: Antibacterial activity against methicillin-sensitive Staphylococcus aureus isolate 12-10; outline: as §1
[28] = test system: Staphylococcus epidermidis; assay: Antibacterial activity against methicillin-resistant Staphylococcus epidermidis isolate 12-35; outline: as §2
[29] = test system: Staphylococcus aureus; assay: Antibacterial activity against methicillin-sensitive Staphylococcus aureus isolate 12-6; outline: as §1
[30] = test system: Klebsiella pneumoniae; assay: Antibacterial activity against extended-spectrum beta-lactamase-producing Klebsiella pneumoniae isolate 12-2; outline: as §1
[31] = test system: Klebsiella pneumoniae; assay: Antibacterial activity against extended-spectrum beta-lactamase-producing Klebsiella pneumoniae isolate 12-4; outline: as §1

| Structure (SMILES) | MIC [1] [µg/mL] | MIC [2] [µg/mL] | MIC [3] [µg/mL] | MIC [4] [µg/mL] | MIC [5] [µg/mL] | MIC [6] [µg/mL] | MIC [7] [µg/mL] | MIC [8] [µg/mL] | MIC [10] [µg/mL] | MIC [11] [µg/mL] | MIC [12] [µg/mL] | MIC [14] [µg/mL] | MIC [18] [µg/mL] | MIC [19] [µg/mL] | MIC [20] [µg/mL] | MIC [23] [µg/mL] | MIC [27] [µg/mL] | MIC [28] [µg/mL] | MIC [30] [µg/mL] | MIC [31] [µg/mL] | other results |
| --- | --- | --- | --- | --- | --- | --- | --- | --- | --- | --- | --- | --- | --- | --- | --- | --- | --- | --- | --- | --- | --- |
| CCO/N=C1\CN(c2c(F)cc3c(=O)c(C(=O)O)cn4c3c2OC[C@@H]4C)CCC1NC (stereo not given in full) | 8 (≈ 18.5 µM) | 0.5 (≈ 1.16 µM) | > 128 | 2 (≈ 4.62 µM) | > 128 | 1 (≈ 2.31 µM) | 2 (≈ 4.62 µM) | > 128 | 0.5 (≈ 1.16 µM) | 128 (≈ 296 µM) | 0.5 (≈ 1.16 µM) | 0.5 (≈ 1.16 µM) | 8 (≈ 18.5 µM) | 1 (≈ 2.31 µM) | 8 (≈ 18.5 µM) | 1 (≈ 2.31 µM) | > 128 | 0.5 (≈ 1.16 µM) | 32 (≈ 74 µM) | > 128 | MIC [9]: 1 µg/mL (≈ 2.31 µM); MIC [13]: 1 µg/mL (≈ 2.31 µM); MIC [15]: 64 µg/mL (≈ 148 µM); MIC [16]: 8 µg/mL (≈ 18.5 µM); MIC [17]: 4 µg/mL (≈ 9.25 µM); MIC [21]: > 128 µg/mL; MIC [22]: 32 µg/mL (≈ 74 µM); MIC [24]: 16 µg/mL (≈ 37 µM); MIC [25]: 1 µg/mL (≈ 2.31 µM); MIC [26]: 16 µg/mL (≈ 37 µM); MIC [29]: 1 µg/mL (≈ 2.31 µM) |
| O=C1NC2CCN(c3nc4c(cc3F)c(=O)c(C(=O)O)cn4C3CC3)CC2O1 (stereo not given) | 128 (≈ 330 µM) | 1 (≈ 2.57 µM) | > 128 | 2 (≈ 5.15 µM) | > 128 | 2 (≈ 5.15 µM) | 2 (≈ 5.15 µM) | > 128 | 1 (≈ 2.57 µM) | 128 (≈ 330 µM) | 0.5 (≈ 1.29 µM) | 1 (≈ 2.57 µM) | 16 (≈ 41.2 µM) | 2 (≈ 5.15 µM) | 1 (≈ 2.57 µM) | 32 (≈ 82.4 µM) | 0.5 (≈ 1.29 µM) | 0.5 (≈ 1.29 µM) | > 128 | 128 (≈ 330 µM) | MIC [9]: 2 µg/mL (≈ 5.15 µM); MIC [13]: 2 µg/mL (≈ 5.15 µM); MIC [15]: 64 µg/mL (≈ 165 µM); MIC [16]: 0.5 µg/mL (≈ 1.29 µM); MIC [17]: 16 µg/mL (≈ 41.2 µM); MIC [21]: > 128 µg/mL; MIC [22]: 8 µg/mL (≈ 20.6 µM); MIC [24]: 1 µg/mL (≈ 2.57 µM); MIC [25]: 2 µg/mL (≈ 5.15 µM); MIC [26]: 16 µg/mL (≈ 41.2 µM); MIC [29]: 1 µg/mL (≈ 2.57 µM) |
| CO/N=C1\CN(c2nc3c(cc2F)c(=O)c(C(=O)O)cn3C2CC2)CCC1N (stereo not given) | 8 (≈ 20.5 µM) | 0.25 (≈ 0.642 µM) | 64 (≈ 164 µM) | 0.25 (≈ 0.642 µM) | > 128 | 0.25 (≈ 0.642 µM) | 2 (≈ 5.14 µM) | > 128 | 0.5 (≈ 1.28 µM) | 32 (≈ 82.2 µM) | 2 (≈ 5.14 µM) | 0.5 (≈ 1.28 µM) | 8 (≈ 20.5 µM) | 0.25 (≈ 0.642 µM) | 4 (≈ 10.3 µM) | 0.125 (≈ 0.321 µM) | 2 (≈ 5.14 µM) | 2 (≈ 5.14 µM) | 8 (≈ 20.5 µM) | > 128 | MIC [9]: 0.25 µg/mL (≈ 0.642 µM); MIC [13]: 0.25 µg/mL (≈ 0.642 µM); MIC [15]: 32 µg/mL (≈ 82.2 µM); MIC [16]: 4 µg/mL (≈ 10.3 µM); MIC [17]: 2 µg/mL (≈ 5.14 µM); MIC [21]: > 128 µg/mL; MIC [22]: 32 µg/mL (≈ 82.2 µM); MIC [24]: 32 µg/mL (≈ 82.2 µM); MIC [25]: 0.25 µg/mL (≈ 0.642 µM); MIC [26]: 8 µg/mL (≈ 20.5 µM); MIC [29]: 0.25 µg/mL (≈ 0.642 µM) |
| CCO/N=C1\CN(c2nc3c(cc2F)c(=O)c(C(=O)O)cn3C2CC2)CCC1NC (stereo not given) | 64 (≈ 153 µM) | 0.5 (≈ 1.2 µM) | > 128 | 4 (≈ 9.58 µM) | > 128 | 4 (≈ 9.58 µM) | 4 (≈ 9.58 µM) | > 128 | 1 (≈ 2.4 µM) | 32 (≈ 76.7 µM) | 1 (≈ 2.4 µM) | 1 (≈ 2.4 µM) | 128 (≈ 307 µM) | 4 (≈ 9.58 µM) | 0.25 (≈ 0.599 µM) | 2 (≈ 4.79 µM) | 0.5 (≈ 1.2 µM) | 1 (≈ 2.4 µM) | > 128 | > 128 | MIC [9]: 4 µg/mL (≈ 9.58 µM); MIC [13]: 4 µg/mL (≈ 9.58 µM); MIC [15]: 32 µg/mL (≈ 76.7 µM); MIC [16]: 0.25 µg/mL (≈ 0.599 µM); MIC [17]: 32 µg/mL (≈ 76.7 µM); MIC [21]: > 128 µg/mL; MIC [22]: 4 µg/mL (≈ 9.58 µM); MIC [24]: 4 µg/mL (≈ 9.58 µM); MIC [25]: 0.25 µg/mL (≈ 0.599 µM); MIC [26]: 128 µg/mL (≈ 307 µM); MIC [29]: 0.25 µg/mL (≈ 0.599 µM) |
| O=C(O)c1cn(C2CC2)c2cc(N3CCNCC3)c(F)cc2c1=O [CIPROFLOXACIN] | 2 (≈ 6.04 µM) | 0.25 (≈ 0.754 µM) |  | 0.03 (≈ 0.0905 µM) |  |  | 0.5 (≈ 1.51 µM) |  | 0.06 (≈ 0.181 µM) | 64 (≈ 193 µM) | 0.015 (≈ 0.0453 µM) | 0.06 (≈ 0.181 µM) | 16 (≈ 48.3 µM) | 0.125 (≈ 0.377 µM) | 0.015 (≈ 0.0453 µM) | 0.125 (≈ 0.377 µM) | 0.25 (≈ 0.754 µM) | 0.015 (≈ 0.0453 µM) | 4 (≈ 12.1 µM) | 4 (≈ 12.1 µM) |  |
| C[C@H]1COc2c(N3CCN(C)CC3)c(F)cc3c(=O)c(C(=O)O)cn1c23.C[C@H]1COc2c(N3CCN(C)CC3)c(F)cc3c(=O)c(C(=O)O)cn1c23.O [LEVOFLOXACIN] |  | 0.125 | 16 | 0.06 | 8 | 0.125 | 0.25 | 16 | 0.25 | 32 | 0.125 | 0.25 | 16 | 0.06 | 8 | 0.25 | 0.06 | 0.125 | 8 | 4 | MIC [9]: 0.125 µg/mL; MIC [13]: 0.125 µg/mL; MIC [16]: 0.125 µg/mL; MIC [21]: 8 µg/mL; MIC [25]: 0.125 µg/mL; MIC [29]: 0.125 µg/mL |
